# Experimental data from ChEMBL document CHEMBL4431389, “Optimisation of a novel series of potent and orally bioavailable azanaphthyridine SYK inhibitors” (Bioorg Med Chem Lett, 2016).
# Molecular target: albumin (Homo sapiens, UniProt P02768)
# Test: Binding affinity to human serum albumin by HPLC analysis
# Type: ADME
# Conditions: read-out: PB (converted)
# Chain of albumin (P02768 whole entry): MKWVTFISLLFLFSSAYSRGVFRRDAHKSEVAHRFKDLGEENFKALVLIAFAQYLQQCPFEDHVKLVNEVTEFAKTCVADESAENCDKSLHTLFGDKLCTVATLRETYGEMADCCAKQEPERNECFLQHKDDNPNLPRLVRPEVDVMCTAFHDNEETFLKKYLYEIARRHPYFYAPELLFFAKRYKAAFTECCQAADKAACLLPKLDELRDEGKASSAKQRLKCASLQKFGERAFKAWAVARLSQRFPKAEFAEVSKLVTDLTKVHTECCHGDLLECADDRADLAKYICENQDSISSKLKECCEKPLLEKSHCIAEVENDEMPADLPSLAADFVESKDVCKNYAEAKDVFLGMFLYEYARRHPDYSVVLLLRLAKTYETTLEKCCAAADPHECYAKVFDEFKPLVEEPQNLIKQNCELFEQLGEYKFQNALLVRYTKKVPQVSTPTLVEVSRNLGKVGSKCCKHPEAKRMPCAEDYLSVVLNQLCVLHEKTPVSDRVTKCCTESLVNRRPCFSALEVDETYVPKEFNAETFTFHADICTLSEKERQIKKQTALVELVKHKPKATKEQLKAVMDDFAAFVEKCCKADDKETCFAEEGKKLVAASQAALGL
row,fraction unbound,SMILES
1,0.41,O=C1CN(c2cc3nccnc3c(NC[C@H]3CCCNC3)n2)CCN1
2,0.22,Cn1cc(-c2cc3nccnc3c(OC[C@H]3CCCNC3)n2)cn1
3,0.1,Cc1ccc(-c2cc3ncn(C)c(=O)c3c(NC[C@H]3CCCNC3)n2)cc1
4,0.05,CN(C)c1ccc(-c2cc(NC[C@H]3CCCNC3)c3cccnc3c2)cn1
5,0.21,c1cnc2c(NC[C@H]3CCCNC3)nc(-c3cc[nH]n3)cc2n1
6,0.09,Cc1ccc(-c2cc3nc[nH]c(=O)c3c(NC[C@H]3CCCNC3)n2)cc1
7,0.08,Cc1ccc(-c2cc3nccnc3c(NC[C@H]3CCCNC3)n2)s1
8,0.06,CN(C)c1ccc(-c2cc3ncccc3c(NC[C@H]3CCCNC3)n2)cn1
9,0.07,CN(C)c1ccc(-c2cc3nccnc3c(NCC3CNCC(F)(F)C3)n2)cn1 (racemic)
10,0.09,CN(C)c1ccc(-c2cc3nccnc3c(OC[C@@H]3CCCNC3)n2)cn1

# Molecular target: Vascular endothelial growth factor receptor 2 (Homo sapiens, UniProt P35968)
# Test: Inhibition of KDR (unknown origin)
# Conditions: not given
row,IC50,SMILES
1,1580 nM,Cc1ccc(-c2cc3nccnc3c(NCCCCN)n2)cc1

# Molecular target: Voltage-gated inwardly rectifying potassium channel KCNH2 (Homo sapiens, UniProt Q12809)
# Test: Inhibition of human ERG expressed in CHOK1 cell membranes after 2 hrs by cy3b-dofetilide-based fluorescence polarization assay
# Conditions: not given
# Chain of Voltage-gated inwardly rectifying potassium channel KCNH2 (Q12809 whole entry): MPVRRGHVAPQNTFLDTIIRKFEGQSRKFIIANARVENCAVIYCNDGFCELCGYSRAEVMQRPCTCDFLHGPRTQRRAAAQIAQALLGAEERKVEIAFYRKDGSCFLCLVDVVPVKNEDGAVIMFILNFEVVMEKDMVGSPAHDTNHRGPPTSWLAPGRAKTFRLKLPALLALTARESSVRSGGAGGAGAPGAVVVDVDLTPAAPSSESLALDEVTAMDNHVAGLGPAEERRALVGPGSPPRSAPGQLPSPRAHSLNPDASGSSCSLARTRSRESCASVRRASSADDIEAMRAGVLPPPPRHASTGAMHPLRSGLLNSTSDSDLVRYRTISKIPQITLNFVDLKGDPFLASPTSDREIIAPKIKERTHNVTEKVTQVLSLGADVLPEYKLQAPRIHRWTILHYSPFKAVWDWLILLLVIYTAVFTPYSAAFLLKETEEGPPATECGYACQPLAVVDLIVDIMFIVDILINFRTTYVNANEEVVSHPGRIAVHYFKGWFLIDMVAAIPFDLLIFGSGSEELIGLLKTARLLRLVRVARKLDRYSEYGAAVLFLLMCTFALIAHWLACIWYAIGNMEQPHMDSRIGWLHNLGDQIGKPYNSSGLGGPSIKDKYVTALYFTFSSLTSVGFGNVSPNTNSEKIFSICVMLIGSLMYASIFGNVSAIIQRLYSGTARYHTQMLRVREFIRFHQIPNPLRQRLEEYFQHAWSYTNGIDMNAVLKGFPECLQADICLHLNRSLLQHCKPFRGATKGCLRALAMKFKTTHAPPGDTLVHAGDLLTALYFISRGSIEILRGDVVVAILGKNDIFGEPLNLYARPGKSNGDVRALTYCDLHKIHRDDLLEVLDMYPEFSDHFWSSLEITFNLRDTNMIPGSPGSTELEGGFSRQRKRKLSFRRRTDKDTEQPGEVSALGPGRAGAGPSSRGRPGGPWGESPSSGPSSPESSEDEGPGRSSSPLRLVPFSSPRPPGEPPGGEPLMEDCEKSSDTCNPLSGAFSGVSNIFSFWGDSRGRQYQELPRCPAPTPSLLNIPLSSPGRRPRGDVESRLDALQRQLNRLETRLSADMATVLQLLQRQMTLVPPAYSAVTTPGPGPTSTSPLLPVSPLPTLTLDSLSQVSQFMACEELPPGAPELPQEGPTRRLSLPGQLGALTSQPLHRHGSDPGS
row,SMILES,IC50
1,CN1CCNC[C@H]1COc1nc(-c2cnn(C)c2)cc2nccnc12,> 50.1 µM
2,Cn1cc(-c2cc3nccnc3c(NC[C@@H]3CNCCC3(F)F)n2)cn1,25.1 µM
3,Cn1cc(-c2cc3nccnc3c(OCC3CNCC(F)(F)C3)n2)cn1 (racemic),> 50.1 µM
4,Cn1cc(-c2cc3nccnc3c(NCC3CNCC(F)(F)C3)n2)cn1 (racemic),> 50.1 µM
5,Cc1ccc(-c2cc3nccnc3c(NCCCCN)n2)cc1,15.8 µM
6,Cc1ccc(-c2cc3nccnc3c(NC[C@H]3CCCNC3)n2)o1,20 µM
7,Cn1cc(-c2cc3nccnc3c(OC[C@H]3CCCNC3)n2)cn1,> 50.1 µM
8,Cc1ccc(-c2cc3ncn(C)c(=O)c3c(NC[C@H]3CCCNC3)n2)cc1,25.1 µM
9,c1cnc2c(NC[C@H]3CCCNC3)nc(-c3cc[nH]n3)cc2n1,> 50.1 µM
10,Cc1ccc(-c2cc3nc[nH]c(=O)c3c(NC[C@H]3CCCNC3)n2)cc1,7.94 µM
11,Cc1ccc(-c2cc3nccnc3c(NC[C@H]3CCCNC3)n2)s1,5.01 µM
12,CN(C)c1ccc(-c2cc3ncccc3c(NC[C@H]3CCCNC3)n2)cn1,> 50.1 µM
13,CN1CCNC[C@H]1CNc1nc(-c2cnn(C)c2)cc2nccnc12,> 50.1 µM
14,CN(C)c1ccc(-c2cc3nccnc3c(NCC3CNCC(F)(F)C3)n2)cn1 (racemic),> 50.1 µM
15,CN(C)c1ccc(-c2cc3nccnc3c(OC[C@@H]3CCCNC3)n2)cn1,12.6 µM
16,Cn1cc(-c2cc3nccnc3c(NC[C@@H]3CNCCO3)n2)cn1,> 50.1 µM

# Molecular target: Tyrosine-protein kinase JAK1 (Homo sapiens, UniProt P23458)
# Test: Inhibition of JAK1 (unknown origin)
# Conditions: not given
# Chain of Tyrosine-protein kinase JAK1 (P23458 whole entry): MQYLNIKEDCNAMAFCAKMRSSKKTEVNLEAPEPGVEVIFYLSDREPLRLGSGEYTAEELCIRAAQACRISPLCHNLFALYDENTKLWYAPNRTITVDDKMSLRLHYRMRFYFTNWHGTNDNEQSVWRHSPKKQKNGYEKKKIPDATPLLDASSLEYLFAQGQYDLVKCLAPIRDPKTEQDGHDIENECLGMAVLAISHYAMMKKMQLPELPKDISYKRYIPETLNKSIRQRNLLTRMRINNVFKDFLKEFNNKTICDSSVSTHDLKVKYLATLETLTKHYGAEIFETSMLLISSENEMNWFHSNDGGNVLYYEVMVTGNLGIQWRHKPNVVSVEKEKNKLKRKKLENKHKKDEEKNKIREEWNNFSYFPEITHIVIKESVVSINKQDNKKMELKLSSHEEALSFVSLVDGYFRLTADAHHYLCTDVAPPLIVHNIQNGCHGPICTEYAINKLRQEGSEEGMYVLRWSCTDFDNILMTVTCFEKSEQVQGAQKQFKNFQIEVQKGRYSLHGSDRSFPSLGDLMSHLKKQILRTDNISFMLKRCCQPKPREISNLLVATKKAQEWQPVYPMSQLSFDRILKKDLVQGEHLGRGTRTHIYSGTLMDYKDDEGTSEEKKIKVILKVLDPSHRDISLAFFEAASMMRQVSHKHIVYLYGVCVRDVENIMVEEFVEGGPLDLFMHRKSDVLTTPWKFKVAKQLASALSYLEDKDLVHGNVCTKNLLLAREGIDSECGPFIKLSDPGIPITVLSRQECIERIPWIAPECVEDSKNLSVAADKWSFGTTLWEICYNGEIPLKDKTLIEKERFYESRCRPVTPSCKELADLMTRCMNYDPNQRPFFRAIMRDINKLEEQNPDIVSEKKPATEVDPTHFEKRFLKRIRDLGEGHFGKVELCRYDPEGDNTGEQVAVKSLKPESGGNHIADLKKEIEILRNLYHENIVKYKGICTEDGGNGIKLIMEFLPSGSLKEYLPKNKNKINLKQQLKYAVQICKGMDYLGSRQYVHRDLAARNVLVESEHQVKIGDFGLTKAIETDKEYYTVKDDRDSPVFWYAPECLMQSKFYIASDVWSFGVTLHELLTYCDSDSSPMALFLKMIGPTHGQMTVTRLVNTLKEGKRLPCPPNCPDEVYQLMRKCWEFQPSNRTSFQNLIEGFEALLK
row,IC50,SMILES
1,2000 nM,Cc1ccc(-c2cc3nccnc3c(NCCCCN)n2)cc1
2,501 nM,Cn1cc(-c2cc3nccnc3c(NC[C@@H]3CNCCO3)n2)cn1

# System: not listed separately
# Test: Lipophilicity, log D of the compound by chromatographic method
# Type: physicochemical
# Conditions: not given
row,chromatographic logD,SMILES
1,0.6,O=C1CN(c2cc3nccnc3c(NC[C@H]3CCCNC3)n2)CCN1
2,4.2,CN(C)c1ccc(-c2cc3nccnc3c(NCC3CNCC(F)(F)C3)n2)cn1 (racemic)

# Molecular target: T1, Tyrosine-protein kinase SYK (Homo sapiens, UniProt P43405)
# Test: Inhibition of N-terminal 6His-tagged full length human recombinant SYK expressed in baculovirus using Biotin-AAAEEIYGEI as substrate after 60 mins by TR-FRET assay
# Conditions: not given
row,IC50,SMILES
1,3.98 nM,Cn1cc(-c2cc3nccnc3c(NC[C@@H]3CNCCC3(F)F)n2)cn1
2,158 nM,Cn1cc(-c2cc3nccnc3c(OCC3CNCC(F)(F)C3)n2)cn1 (racemic)
3,316 nM,Cn1cc(-c2cc3nccnc3c(NCC3CNCC(F)(F)C3)n2)cn1 (racemic)
4,6310 nM,O=C1CN(c2cc3nccnc3c(NC[C@H]3CCCNC3)n2)CCN1
5,39.8 nM,Cn1cc(-c2cc3nccnc3c(OC[C@H]3CCCNC3)n2)cn1
6,79.4 nM,Cc1ccc(-c2cc3ncn(C)c(=O)c3c(NC[C@H]3CCCNC3)n2)cc1
7,6.31 nM,CN(C)c1ccc(-c2cc(NC[C@H]3CCCNC3)c3cccnc3c2)cn1
8,158 nM,Cc1ccc(-c2cc3nc[nH]c(=O)c3c(NC[C@H]3CCCNC3)n2)cc1
9,20 nM,Cc1ccc(-c2cc3nccnc3c(NC[C@H]3CCCNC3)n2)s1
10,7.94 nM,CN(C)c1ccc(-c2cc3ncccc3c(NC[C@H]3CCCNC3)n2)cn1
11,100 nM,CN1CCNC[C@H]1CNc1nc(-c2cnn(C)c2)cc2nccnc12
12,100 nM,CN(C)c1ccc(-c2cc3nccnc3c(NCC3CNCC(F)(F)C3)n2)cn1 (racemic)
13,25.1 nM,CN(C)c1ccc(-c2cc3nccnc3c(OC[C@@H]3CCCNC3)n2)cn1
14,63.1 nM,Cn1cc(-c2cc3nccnc3c(NC[C@@H]3CNCCO3)n2)cn1

# System: not listed separately
# Test: Cmax in rat at 3 mg/kg, po
# Type: ADME, organism-based
# Design: dose 3 mg/kg, route oral
# Conditions: in vivo
row,Cmax,SMILES
1,148 ng/mL,Cn1cc(-c2cc3nccnc3c(OCC3CNCC(F)(F)C3)n2)cn1 (racemic)
2,96 ng/mL,Cn1cc(-c2cc3nccnc3c(NCC3CNCC(F)(F)C3)n2)cn1 (racemic)
3,28 ng/mL,Cn1cc(-c2cc3nccnc3c(OCC3CNCCC3(F)F)n2)cn1 (racemic)

# Molecular target: Aurora kinase B (Homo sapiens, UniProt Q96GD4)
# Test: Inhibition of N-terminal-6His-tagged full length human Aurora B expressed in baculovirus using 5FAM-PKA-tide as substrate after 120 mins by fluorescence polarization assay
# Conditions: not given
# Chain of Aurora kinase B (Q96GD4 whole entry): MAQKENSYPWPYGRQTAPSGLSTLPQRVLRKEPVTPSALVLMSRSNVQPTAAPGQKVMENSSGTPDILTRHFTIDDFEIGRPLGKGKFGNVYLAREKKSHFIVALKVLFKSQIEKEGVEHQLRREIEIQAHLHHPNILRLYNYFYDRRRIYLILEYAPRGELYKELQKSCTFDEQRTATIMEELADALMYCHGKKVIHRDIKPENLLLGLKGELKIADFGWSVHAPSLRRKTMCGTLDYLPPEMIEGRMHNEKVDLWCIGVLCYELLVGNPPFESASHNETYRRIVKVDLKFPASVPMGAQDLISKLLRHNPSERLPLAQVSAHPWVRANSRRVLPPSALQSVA
row,IC50,SMILES
1,63.1 nM,Cn1cc(-c2cc3nccnc3c(OCC3CNCC(F)(F)C3)n2)cn1 (racemic)
2,501 nM,Cn1cc(-c2cc3nccnc3c(NCC3CNCC(F)(F)C3)n2)cn1 (racemic)
3,7940 nM,O=C1CN(c2cc3nccnc3c(NC[C@H]3CCCNC3)n2)CCN1
4,501 nM,CN(C)c1ccc(-c2cc3nccnc3c(NCC3CNCC(F)(F)C3)n2)cn1 (racemic)

# System: not listed separately
# Test: AUC in rat at 3 mg/kg, po
# Type: ADME, organism-based
# Conditions: in vivo
row,AUC,SMILES
1,296 ng·h/mL,Cn1cc(-c2cc3nccnc3c(OCC3CNCC(F)(F)C3)n2)cn1 (racemic)
2,216 ng·h/mL,Cn1cc(-c2cc3nccnc3c(NCC3CNCC(F)(F)C3)n2)cn1 (racemic)
3,99 ng·h/mL,Cn1cc(-c2cc3nccnc3c(OCC3CNCCC3(F)F)n2)cn1 (racemic)

# System: not listed separately
# Test: Genotoxicity in Salmonella typhimurium TA1537 at 5000 ug/plate in absence of metabolic activation by Ames test
# Type: toxicity
# Conditions: salmonella enterica subsp. enterica serovar typhimurium
row,SMILES,Activity
1,Cn1cc(-c2cc3nccnc3c(NC[C@@H]3CNCCO3)n2)cn1,Non-Toxic

# System: Rattus norvegicus
# Test: (§1) In vivo inhibition of SYK-stimulated Fc-gamma receptor mediated immune complex activation in po dosed CD rat assessed as reduction in cutaneous reverse passive Arthus reaction preincubated for 1 hr followed by ovalbumin challenge with Evans blue dye measured after 4 hrs by spectrophotometric analysis
# Type: functional, organism-based
# Conditions: not given
# Method in brief: (§2)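 Male CD rats (175–200 g, 8 per group, observer blind) got an oral suspension in 1% methylcellulose 1 h before challenge, with blood sampled for exposure. Challenge was iv 1% ovalbumin in saline (10 mg/kg) with 1% Evans blue. Ten min later, under isoflurane, rabbit anti-OVA IgG went intradermally at three left sites, control rabbit IgG on the right. At 4 h, 12 mm skin punches went into formamide, 16 h at 80 °C.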
row,SMILES,inhibition
1,Cn1cc(-c2cc3nccnc3c(NC[C@@H]3CNCCO3)n2)cn1,Dose-dependent effect

# System: Rattus norvegicus
# Test: as §1, with “in” for “in po dosed”, “reaction at 30 mg/kg, po” for “reaction”
# Type: functional
# Conditions: not given
# Method in brief: as §2
row,SMILES,inhibition in vivo at 30 mg/kg
1,Cn1cc(-c2cc3nccnc3c(NC[C@@H]3CNCCO3)n2)cn1,85%

# System: not listed separately
# Test: Half life in rat at 3 mg/kg, po or 1 mg/kg, iv
# Type: ADME, organism-based
# Conditions: in vivo
# Method in brief: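 Screening PK in rats: oral dosing at 3 mg/kg (n = 3) and intravenous dosing at 1 mg/kg (n = 1). Blood clearance, volume of distribution at steady state, half-life and oral bioavailability were derived from these profiles.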
row,half-life,SMILES
1,102 min,Cn1cc(-c2cc3nccnc3c(NC[C@@H]3CNCCO3)n2)cn1

# System: Rattus norvegicus
# Test: as §1, with “in” for “in po dosed”, “reaction at 10 mg/kg, po” for “reaction”
# Type: functional
# Conditions: not given
# Method in brief: as §2
row,SMILES,inhibition in vivo at 10 mg/kg
1,Cn1cc(-c2cc3nccnc3c(NC[C@@H]3CNCCO3)n2)cn1,45%

# System: not listed separately
# Test: Dissociation constant, pKa of the compound
# Type: physicochemical
# Conditions: not given
row,pKa,SMILES
1,7,Cn1cc(-c2cc3nccnc3c(OCC3CNCC(F)(F)C3)n2)cn1 (racemic)
2,6.9,Cn1cc(-c2cc3nccnc3c(NCC3CNCC(F)(F)C3)n2)cn1 (racemic)
3,7.7,Cn1cc(-c2cc3nccnc3c(OCC3CNCCC3(F)F)n2)cn1 (racemic)

# System: not listed separately
# Test: Genotoxicity in Salmonella typhimurium TA1537 at 5000 ug/plate in presence of metabolic activation by Ames test
# Type: toxicity
# Conditions: salmonella enterica subsp. enterica serovar typhimurium
row,SMILES,Activity
1,Cn1cc(-c2cc3nccnc3c(NC[C@@H]3CNCCO3)n2)cn1,Non-Toxic

# Molecular target: Leucine-rich repeat serine/threonine-protein kinase 2 (Homo sapiens, UniProt Q5S007)
# Test: Inhibition of LRRK2 (unknown origin)
# Conditions: not given
row,IC50,SMILES
1,251 nM,Cn1cc(-c2cc3nccnc3c(NC[C@@H]3CNCCO3)n2)cn1

# Molecular target: Tyrosine-protein kinase BTK (Homo sapiens, UniProt Q06187)
# Test: Inhibition of BTK (unknown origin)
# Conditions: not given
# Chain of Tyrosine-protein kinase BTK (Q06187 whole entry): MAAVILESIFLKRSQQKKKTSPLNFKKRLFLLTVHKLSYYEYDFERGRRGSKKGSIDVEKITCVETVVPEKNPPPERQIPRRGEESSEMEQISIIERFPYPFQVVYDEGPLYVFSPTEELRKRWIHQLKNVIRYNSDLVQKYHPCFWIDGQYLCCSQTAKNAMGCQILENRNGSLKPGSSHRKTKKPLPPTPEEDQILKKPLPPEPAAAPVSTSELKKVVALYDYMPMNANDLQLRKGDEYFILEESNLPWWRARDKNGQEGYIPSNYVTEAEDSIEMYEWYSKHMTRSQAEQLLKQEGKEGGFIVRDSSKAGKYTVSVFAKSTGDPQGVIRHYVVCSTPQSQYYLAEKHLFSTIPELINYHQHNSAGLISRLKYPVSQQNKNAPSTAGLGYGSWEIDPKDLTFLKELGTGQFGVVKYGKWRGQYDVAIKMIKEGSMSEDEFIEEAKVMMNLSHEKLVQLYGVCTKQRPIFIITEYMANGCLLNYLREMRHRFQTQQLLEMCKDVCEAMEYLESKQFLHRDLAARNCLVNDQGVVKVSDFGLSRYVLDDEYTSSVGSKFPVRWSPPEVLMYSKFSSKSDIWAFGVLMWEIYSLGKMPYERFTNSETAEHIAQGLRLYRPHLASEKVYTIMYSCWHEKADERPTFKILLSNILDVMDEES
row,IC50,SMILES
1,251 nM,Cn1cc(-c2cc3nccnc3c(NC[C@@H]3CNCCO3)n2)cn1

# Molecular target: T1, Tyrosine-protein kinase SYK
# Test: Inhibition of SYK in human B cells assessed as suppression of anti-IgM-induced CD69 surface expression preincubated for 30 mins followed by anti-IgM addition measured after 3.5 hrs by flow cytometric analysis
# Type: cell-based
# Conditions: not given
row,IC50,SMILES
1,100 nM,CN1CCNC[C@H]1COc1nc(-c2cnn(C)c2)cc2nccnc12
2,79.4 nM,Cn1cc(-c2cc3nccnc3c(NC[C@@H]3CNCCC3(F)F)n2)cn1
3,631 nM,Cn1cc(-c2cc3nccnc3c(OCC3CNCC(F)(F)C3)n2)cn1 (racemic)
4,2000 nM,Cn1cc(-c2cc3nccnc3c(NCC3CNCC(F)(F)C3)n2)cn1 (racemic)
5,794 nM,Cc1ccc(-c2cc3nccnc3c(NC[C@H]3CCCNC3)n2)o1
6,200 nM,Cn1cc(-c2cc3nccnc3c(OC[C@H]3CCCNC3)n2)cn1
7,1260 nM,Cc1ccc(-c2cc3ncn(C)c(=O)c3c(NC[C@H]3CCCNC3)n2)cc1
8,501 nM,CN(C)c1ccc(-c2cc(NC[C@H]3CCCNC3)c3cccnc3c2)cn1
9,3980 nM,Cc1ccc(-c2cc3nc[nH]c(=O)c3c(NC[C@H]3CCCNC3)n2)cc1
10,1000 nM,Cc1ccc(-c2cc3nccnc3c(NC[C@H]3CCCNC3)n2)s1
11,794 nM,CN(C)c1ccc(-c2cc3ncccc3c(NC[C@H]3CCCNC3)n2)cn1
12,200 nM,CN1CCNC[C@H]1CNc1nc(-c2cnn(C)c2)cc2nccnc12
13,1580 nM,CN(C)c1ccc(-c2cc3nccnc3c(NCC3CNCC(F)(F)C3)n2)cn1 (racemic)
14,501 nM,CN(C)c1ccc(-c2cc3nccnc3c(OC[C@@H]3CCCNC3)n2)cn1
15,158 nM,Cn1cc(-c2cc3nccnc3c(NC[C@@H]3CNCCO3)n2)cn1
